# Measurements published in ChEMBL document CHEMBL3244072, “Synthesis and antiviral and enzymatic studies of certain 3-deazaguanines and their imidazolecarboxamide precursors” (J Med Chem, 1978).
# Active and inactive are the calls of the source. The calls are words filed in the database; no cut-off is given here.
# Assays:
# Ehrlich [1] = test: Inhibition of adenine nucleotide biosynthesis in mouse EAC assessed as [14C]hypoxanthine incorporation at 1 mM after 60 mins by TLC analysis; assay type: functional; conditions: 1 h
# In short: (§1)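 Ehrlich ascites tumor cells (about 6 × 10^6 cells/mL) preincubated 20 min at 37 °C with or without 1 mM compound. [14C]hypoxanthine (55 μCi/μmol) then added to 0.1 mM final for 60 min. Label in adenine or guanine nucleotides of the acid-soluble fraction measured by TLC; inhibition calculated against untreated cells.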
# Pseudomonas aeruginosa = test: Antimicrobial activity against Pseudomonas aeruginosa at 0.4 umol/mL by broth microdilution method; assay type: functional, organism-based
# In short: (§2)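 Broth dilution in defined medium against clinical isolates of each organism.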
# Mus musculus [2] = test: Toxicity in Influenza B virus Lee infected Swiss-Webster mouse assessed as mortality at 50 mg/kg, po qd for 9 days; assay type: organism-based; set-up: dose 50 mg/kg, route oral; conditions: in vivo, 216 h
# Influenza B virus [3] = test: Antiviral activity against Influenza B virus Lee infected in Swiss-Webster mouse assessed as host mean survival days at 50 mg/kg, po qd for 9 days; assay type: functional, B/Lee/1940
# Human alphaherpesvirus 1 = test: Antiviral activity against HSV1 infected in human KB cells assessed as inhibition of virus-induced cytopathic effect after 72 hrs relative to control; assay type: functional, organism-based
# In short: (§3)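 Cell monolayers (18-24 h) infected with 320 CCID50 of virus; compound added within 15 min at half-log dilutions from 1000 to 1 μg/mL. After 72 h at 37 °C, CPE and cytotoxicity scored microscopically (0-4). Virus rating = sum of (control CPE − treated CPE) over drug levels, halved at any level showing toxicity.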
# Influenza B virus [4] = test: Antiviral activity against Influenza B virus Lee infected in Swiss-Webster mouse assessed as host mean survival days at 3.1 mg/kg, po qd for 9 days; assay type: functional, B/Lee/1940
# KB [5] = test: Antiviral activity against Adenovirus type 3 infected in human KB cells assessed as inhibition of virus-induced cytopathic effect after 72 hrs relative to control; assay type: functional, cell-based; conditions: Human adenovirus 3; in short: as §3
# Human respirovirus 3 = test: Antiviral activity against Parainfluenza virus 3 infected in human KB cells assessed as inhibition of virus-induced cytopathic effect after 72 hrs relative to control; assay type: functional, organism-based; in short: as §3
# KB [6] = test: Antiviral activity against Rhinovirus type 13 infected in human KB cells assessed as inhibition of virus-induced cytopathic effect after 72 hrs relative to control; assay type: functional, cell-based; conditions: Human rhinovirus A13; in short: as §3
# Epidermophyton floccosum = test: Antimicrobial activity against Epidermophyton floccosum at 0.4 umol/mL by broth microdilution method; assay type: functional, organism-based; in short: as §2
# Mus musculus [7] = test: Toxicity in Influenza B virus Lee infected Swiss-Webster mouse assessed as mortality at 12.5 mg/kg, po qd for 9 days; assay type: organism-based; set-up: dose 12.5 mg/kg, route oral; conditions: in vivo, 216 h
# Mus musculus [8] = test: Toxicity in Influenza B virus Lee infected Swiss-Webster mouse assessed as mortality at 100 mg/kg, po qd for 9 days; assay type: organism-based; set-up: dose 100 mg/kg, route oral; conditions: in vivo, 216 h
# Microsporum canis = test: Antimicrobial activity against Microsporum canis at 0.4 umol/mL by broth microdilution method; assay type: functional, organism-based; in short: as §2
# Ehrlich [9] = test: Inhibition of guanine nucleotide biosynthesis in mouse EAC assessed as [14C]hypoxanthine incorporation at 1 mM after 60 mins by TLC analysis; assay type: functional; conditions: 1 h; in short: as §1
# [10] = tested on: Trichophyton mentagrophytes; test: Antimicrobial activity against Trichophyton mentagrophytes at 0.4 umol/mL by broth microdilution method; assay type: functional, organism-based; in short: as §2
# Candida albicans = test: Antimicrobial activity against Candida albicans at 0.4 umol/mL by broth microdilution method; assay type: functional, organism-based; in short: as §2
# Influenza B virus [11] = test: Antiviral activity against Influenza B virus Lee infected in Swiss-Webster mouse assessed as host mean survival days at 12.5 mg/kg, po qd for 9 days; assay type: functional, B/Lee/1940
# Influenza B virus [12] = test: Antiviral activity against Influenza B virus Lee infected in Swiss-Webster mouse assessed as host mean survival days at 100 mg/kg, po qd for 9 days; assay type: functional, B/Lee/1940
# Staphylococcus aureus = test: Antimicrobial activity against Staphylococcus aureus at 0.4 umol/mL by broth microdilution method; assay type: functional, organism-based; in short: as §2
smiles,measurement,setting,value
N#CCc1[nH]cnc1C(N)=O,inhibition at 1000 µM,Ehrlich [1],8%
same,Activity,Pseudomonas aeruginosa,inactive
same,Activity,Mus musculus [2],Non-toxic
same,Time,Influenza B virus [3],>0.3 days
same,Activity,Human alphaherpesvirus 1,Active
same,Time,Influenza B virus [4],0.23 days
same,Activity,KB [5],Active
same,Activity,Human respirovirus 3,Active
same,Activity,KB [6],Active
same,Activity,Epidermophyton floccosum,inactive
same,Activity,Mus musculus [7],Non-toxic
same,Activity,Mus musculus [8],Non-toxic
same,Activity,Microsporum canis,inactive
same,inhibition at 1000 µM,Ehrlich [9],39%
same,Activity,[10],inactive
same,Activity,Candida albicans,inactive
same,Time,Influenza B virus [11],>0.3 days
same,Time,Influenza B virus [12],0.118 days
same,Activity,Staphylococcus aureus,inactive
